Data published in ChEMBL document CHEMBL4190330, “Discovery of Potent and Selective A2A Antagonists with Efficacy in Animal Models of Parkinson's Disease and Depression” (ACS Med Chem Lett, 2017).
Calls of active or inactive are those of the source. The rule behind the calls is not given here.

Tests used:
Homo sapiens [1] = organism: Homo sapiens; test: Selectivity ratio of Ki for displacement of [3H]-DPCPX from human A1 receptor expressed in HEK293 cell membranes to Ki for displacement of [3H]ZM241385 from human A2A receptor expressed in HEK293 cell membranes
Outline: (§1)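 Radioligand binding used membranes from HEK-293 cells overexpressing each human adenosine receptor isoform. Points were run in triplicate, and 8-concentration IC50 curves were plotted to give Ki. The selectivity value is the Ki at the off-target isoform divided by the Ki at hA2A.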

Mus musculus [2] = test: Antidepressant-like activity in po dosed mouse assessed as reduction in immobility time treated 1 hr prior to testing measured for 6 mins by tail suspension test
Rattus norvegicus [3] = test: Anti-parkinson's activity in po dosed Wistar rat assessed as reversal of haloperidol-induced catalepsy measured after 1 to 4 hrs; type: functional, organism-based
Outline: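 Haloperidol-induced catalepsy in rats; oral dosing; catalepsy scored at 1, 2 and 4 h; ED50 derived; mean ± SEM, n=6-7.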

[4] = target: T1, Adenosine receptor A1 (Homo sapiens) (UniProt P30542); test: Antagonist activity at human adenosine A1 receptor expressed in HEK293 cell membranes assessed as inhibition of CPA/forskolin-induced cAMP level at 10 uM pretreated for 15 mins followed by agonist addition for 15 mins and subsequent forskolin stimulation measured after 30 mins by HTRF assay; type: functional, cell-based
T1 sequence (whole entry): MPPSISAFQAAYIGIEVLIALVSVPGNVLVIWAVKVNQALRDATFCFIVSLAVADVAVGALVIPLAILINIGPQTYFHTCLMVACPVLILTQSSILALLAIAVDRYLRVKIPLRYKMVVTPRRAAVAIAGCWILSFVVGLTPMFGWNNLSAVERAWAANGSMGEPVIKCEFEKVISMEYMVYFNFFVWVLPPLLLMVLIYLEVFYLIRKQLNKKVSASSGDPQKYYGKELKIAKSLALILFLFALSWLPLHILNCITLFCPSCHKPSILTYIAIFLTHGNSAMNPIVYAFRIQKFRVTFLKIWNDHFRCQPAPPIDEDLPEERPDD
Outline: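 HTRF cAMP functional assay on the human receptor isoform, run in triplicate at 12 concentrations with a top concentration of 10 µM, in two independent experiments. Inhibition at 10 µM is recorded where no Ki could be derived.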

[5] = AUC (0 to t) in Wistar rat at 10 mg/kg, po administered via gavage by LC-MS/MS analysis; type: ADME, organism-based; conditions: in vivo
[6] = Protein binding in mouse plasma; type: ADME, cell-free; conditions: read-out: PPB (converted)
Adenosine receptor A2a = Adenosine receptor A2a (Rattus norvegicus, UniProt P30543); test: Antagonist activity at rat A2A receptor assessed as reduction in CGS-21680-induced cAMP level pretreated for 15 mins followed by CGS-21680 addition measured after 30 mins by HTRF assay; type: functional
Outline: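 HTRF-based cAMP functional assay; each compound tested at 12 concentrations, every point in triplicate; Ki given as mean of two independent experiments (n=2).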

Rattus norvegicus [7] = test: Protection against L-DOPA-induced dyskinesias in 6-OHDA-lesioned Wistar rat model of parkinson's disease assessed as reduction in abnormal involuntary movements at 0.3 to 3 mg/kg, po administered twice daily for 21 days measured every 7 days; type: functional, organism-based
Outline: (§2)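 6-OHDA-lesioned rats given oral test compound (0.3-3 mg/kg) with L-DOPA, repeated daily; abnormal involuntary movements scored; mean ± SEM, n=6-7.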

Cytochrome P450 2D6 = Cytochrome P450 2D6 (Homo sapiens, UniProt P10635); test: Inhibition of CYP2D6 (unknown origin); type: ADME
[8] = Solubility of the compound at pH 2; type: physicochemical; conditions: buffer
hERG [9] = target: T2, hERG (Homo sapiens, UniProt Q12809); test: Inhibition of human ERG at 10 uM relative to control
[10] = Metabolic stability in dog liver microsomes assessed as metabolic rate; type: ADME, Canis lupus familiaris, microsome
Outline: (§3)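 Liver microsomes (mouse, rat, dog, human) at 0.125 mg/mL protein; metabolic rate expressed as nmol/min/mg.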

[11] = Protein binding in rat plasma; type: ADME, cell-free; conditions: read-out: PPB (converted)
Cytochrome P450 2C19 = Cytochrome P450 2C19 (Homo sapiens, UniProt P33261); test: Inhibition of CYP2C19 (unknown origin); type: ADME
Adenosine receptor A1 = target: T3, Adenosine receptor A1 (Homo sapiens, UniProt P30542); test: Displacement of [3H]-DPCPX from human A1 receptor expressed in HEK293 cell membranes after 90 mins radioligand binding assay
T3 sequence (P30542 whole entry): T1 sequence (whole entry)
Outline: (§4)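 Membranes from HEK-293 cells overexpressing the relevant human adenosine receptor subtype; all points in triplicate; Ki derived from 8-concentration IC50 curves.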

hERG [12] = target: T2, hERG; test: Inhibition of human ERG at 3 uM relative to control
[13] = Ratio of AUC (0 to 4 hrs) in Wistar rat brain to plasma at 3 mg/kg, iv by LC-MS/MS analysis; type: ADME, organism-based; conditions: read-out: Ratio AUC
HepG2 = test: Cytotoxicity against human HepG2 cells after 24 hrs by MTT assay; type: cell-based; conditions: HepG2, 24 h
Homo sapiens [14] = organism: Homo sapiens; test: Selectivity ratio of Ki for displacement of [3H]-MRS-1754 from human A2B receptor expressed in HEK293 cell membranes to Ki for displacement of [3H]ZM241385 from human A2A receptor expressed in HEK293 cell membranes; outline: as §1
Adenosine receptor A2b = target: T4, Adenosine receptor A2b (Homo sapiens, UniProt P29275); test: Displacement of [3H]-MRS-1754 from human A2B receptor expressed in HEK293 cell membranes after 90 mins radioligand binding assay; outline: as §4
T4 sequence (P29275 whole entry): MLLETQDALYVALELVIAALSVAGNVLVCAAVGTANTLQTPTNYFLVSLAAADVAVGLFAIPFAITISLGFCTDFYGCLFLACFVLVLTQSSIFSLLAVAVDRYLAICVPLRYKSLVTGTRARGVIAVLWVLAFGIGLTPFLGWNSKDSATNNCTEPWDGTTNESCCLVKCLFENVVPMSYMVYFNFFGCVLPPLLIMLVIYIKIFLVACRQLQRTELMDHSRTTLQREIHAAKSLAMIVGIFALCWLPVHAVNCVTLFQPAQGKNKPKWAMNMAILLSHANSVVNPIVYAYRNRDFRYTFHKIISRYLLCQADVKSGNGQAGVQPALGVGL

[15] = Tmax in Wistar rat at 10 mg/kg, po administered via gavage by LC-MS/MS analysis; type: ADME, organism-based; conditions: in vivo
Outline: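 Male Wistar rats, n = 4; oral dose 10 mg/kg as suspension in 1% Tween 80 with 0.5% w/v NaCMC; values are means.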

Rattus norvegicus [16] = test: Toxicity in 6-OHDA-lesioned Wistar rat model of parkinson's disease assessed as induction of dyskinesia at 0.3 to 3 mg/kg, po administered twice daily for 21 days; type: organism-based; conditions: in vivo, 504 h; outline: as §2
[17] = Permeability across apical to basolateral side in human Caco2 cells; type: ADME, cell-based; conditions: caco-2
[18] = Metabolic stability in rat liver microsomes assessed as metabolic rate; type: ADME, microsome; outline: as §3
Mus musculus [19] = test: Antidepressant-like activity in po dosed mouse assessed as reduction in immobility time treated 1 hr prior to testing measured last 4 mins of 6 mins test by forced swim test
[20] = AUC (0 to t) in Wistar rat at 3 mg/kg, iv by LC-MS/MS analysis; type: ADME, organism-based; conditions: in vivo

T2 sequence (Q12809 whole entry): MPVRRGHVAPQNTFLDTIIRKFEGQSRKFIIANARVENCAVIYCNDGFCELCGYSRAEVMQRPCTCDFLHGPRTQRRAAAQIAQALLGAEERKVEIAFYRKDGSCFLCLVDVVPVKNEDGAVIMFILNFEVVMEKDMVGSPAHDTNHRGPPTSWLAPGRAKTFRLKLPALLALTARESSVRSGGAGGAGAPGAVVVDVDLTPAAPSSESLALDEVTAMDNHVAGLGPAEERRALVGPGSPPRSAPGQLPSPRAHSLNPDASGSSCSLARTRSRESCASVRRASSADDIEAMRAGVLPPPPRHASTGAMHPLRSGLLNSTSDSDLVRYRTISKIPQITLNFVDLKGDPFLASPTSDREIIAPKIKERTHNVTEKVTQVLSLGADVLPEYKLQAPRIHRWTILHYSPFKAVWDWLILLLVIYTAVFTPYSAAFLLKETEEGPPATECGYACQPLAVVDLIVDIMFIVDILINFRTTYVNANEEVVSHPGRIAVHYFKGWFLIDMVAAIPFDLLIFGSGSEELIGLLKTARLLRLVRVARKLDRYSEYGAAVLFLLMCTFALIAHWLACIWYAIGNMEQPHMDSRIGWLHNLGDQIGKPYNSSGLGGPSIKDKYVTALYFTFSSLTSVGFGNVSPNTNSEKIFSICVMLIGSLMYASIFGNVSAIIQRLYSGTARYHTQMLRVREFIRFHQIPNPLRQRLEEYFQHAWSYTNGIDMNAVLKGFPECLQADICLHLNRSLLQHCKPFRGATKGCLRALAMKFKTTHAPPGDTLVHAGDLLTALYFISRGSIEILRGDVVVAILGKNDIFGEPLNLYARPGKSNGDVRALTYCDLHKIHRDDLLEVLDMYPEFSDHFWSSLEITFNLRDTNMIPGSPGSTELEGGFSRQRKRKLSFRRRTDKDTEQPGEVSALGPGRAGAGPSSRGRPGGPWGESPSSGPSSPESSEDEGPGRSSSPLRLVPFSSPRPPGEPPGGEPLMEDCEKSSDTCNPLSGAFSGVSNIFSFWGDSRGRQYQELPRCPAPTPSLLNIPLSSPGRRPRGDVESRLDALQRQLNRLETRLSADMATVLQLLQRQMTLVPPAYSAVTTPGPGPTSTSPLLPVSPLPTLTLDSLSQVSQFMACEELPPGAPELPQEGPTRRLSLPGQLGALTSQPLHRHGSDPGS
Cytochrome P450 2D6, sequence (P10635 whole entry): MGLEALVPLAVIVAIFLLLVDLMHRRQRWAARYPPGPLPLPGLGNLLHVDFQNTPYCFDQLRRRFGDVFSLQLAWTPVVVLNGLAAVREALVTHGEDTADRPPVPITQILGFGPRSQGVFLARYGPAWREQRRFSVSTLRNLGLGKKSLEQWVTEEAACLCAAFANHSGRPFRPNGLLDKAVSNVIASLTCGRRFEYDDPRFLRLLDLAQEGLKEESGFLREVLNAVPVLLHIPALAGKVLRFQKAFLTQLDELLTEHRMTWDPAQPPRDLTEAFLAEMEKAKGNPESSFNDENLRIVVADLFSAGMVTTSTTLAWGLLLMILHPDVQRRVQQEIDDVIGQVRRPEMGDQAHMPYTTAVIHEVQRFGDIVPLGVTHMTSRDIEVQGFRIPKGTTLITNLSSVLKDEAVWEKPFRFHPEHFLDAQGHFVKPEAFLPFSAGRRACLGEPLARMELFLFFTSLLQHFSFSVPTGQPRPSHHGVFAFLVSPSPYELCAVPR
Adenosine receptor A2a, sequence (P30543 whole entry): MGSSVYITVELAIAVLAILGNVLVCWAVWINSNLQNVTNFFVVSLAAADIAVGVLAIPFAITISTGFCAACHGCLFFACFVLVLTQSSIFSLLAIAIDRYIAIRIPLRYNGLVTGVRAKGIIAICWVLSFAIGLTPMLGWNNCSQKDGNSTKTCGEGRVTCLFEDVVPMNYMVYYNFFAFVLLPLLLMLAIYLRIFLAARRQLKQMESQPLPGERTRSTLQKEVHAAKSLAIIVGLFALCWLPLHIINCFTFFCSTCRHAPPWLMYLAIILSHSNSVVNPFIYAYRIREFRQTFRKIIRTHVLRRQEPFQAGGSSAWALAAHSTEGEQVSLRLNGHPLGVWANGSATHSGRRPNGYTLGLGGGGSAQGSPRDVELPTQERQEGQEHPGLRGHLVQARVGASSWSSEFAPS
Cytochrome P450 2C19, sequence (P33261 whole entry): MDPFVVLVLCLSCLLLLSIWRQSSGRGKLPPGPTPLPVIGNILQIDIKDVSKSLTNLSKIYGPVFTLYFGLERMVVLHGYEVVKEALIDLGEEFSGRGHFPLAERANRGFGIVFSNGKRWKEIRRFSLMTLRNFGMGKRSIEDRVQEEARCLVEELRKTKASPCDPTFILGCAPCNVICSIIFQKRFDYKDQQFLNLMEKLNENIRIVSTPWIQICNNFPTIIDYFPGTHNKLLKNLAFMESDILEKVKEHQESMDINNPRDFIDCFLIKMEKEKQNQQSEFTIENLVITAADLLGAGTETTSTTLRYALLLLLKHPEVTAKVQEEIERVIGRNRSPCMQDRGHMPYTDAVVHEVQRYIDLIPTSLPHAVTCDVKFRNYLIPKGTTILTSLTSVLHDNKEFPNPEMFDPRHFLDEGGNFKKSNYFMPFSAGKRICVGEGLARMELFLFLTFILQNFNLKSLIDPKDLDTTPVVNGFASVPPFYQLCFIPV

With `COCCOc1ccc(N2CCN(CCn3c(=O)n(C)c4c3nc(N)n3nc(-c5nccs5)nc43)CC2)cc1F` the Ratio Ki (Homo sapiens [1]) was greater than 1100, the ED50 (Mus musculus [2]) was 0.7 mg/kg and the Activity (Rattus norvegicus [3]) was “Dose-dependent effect”. For the same compound, the ED50 (Rattus norvegicus [3]) was 4.49 mg/kg, the inhibition [4] was “inactive” and the AUC(0-t) [5] was 2.2 µM·h. The fraction unbound [6] was 0.49, the Ki (Adenosine receptor A2a) was 0.00044 to 0.0044 µM and the Activity (Rattus norvegicus [7]) was “Active”. It also gave an IC50 (Cytochrome P450 2D6) greater than 10 µM, a solubility [8] greater than 2000 µM and an inhibition at 10 µM (hERG [9]) of 38%. It also gave a Drug metabolism [10] of 0.04 nmol/min/mg, a fraction unbound [11] of 0.18 and an IC50 (Cytochrome P450 2C19) greater than 10 µM. The Ki (Adenosine receptor A1) was 1.7 µM, the inhibition at 3 µM (hERG [12]) was 28% and the Kp [13] was 0.38. For the same compound, the IC50 (HepG2) was greater than 30 µM, the Ratio Ki (Homo sapiens [14]) was greater than 3000 and the Ki (Adenosine receptor A2b) was 5 µM. The Tmax [15] was 48 min, the Activity (Rattus norvegicus [16]) was “Non-Toxic” and the permeability [17] was “Permeable”. It also gave a Drug metabolism [18] of 0 nmol/min/mg, an ED50 (Mus musculus [19]) of 5.29 mg/kg and an AUC(0-t) [20] of 3.6 µM·h.
